From ChEMBL document CHEMBL1148214, “In-vitro cytotoxic activities of the major bromophenols of the red alga Polysiphonia lanosa and some novel synthetic isomers” (J Nat Prod, 2004)
Calls of active or inactive are those of the source. The calls are words filed in the database; no cut-off is given here.

What was measured:
[1] = system: DLD-1; experiment: Cytotoxicity against human DLD1 cells after 96 hrs by MTT assay; assay type: functional, cell-based; parameters: unit not given here
In short: (§1)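 DLD-1 or HCT-116 cells in RPMI 1640 with 10% FCS, seeded at 1 × 10^4 cells mL-1 and incubated overnight at 37 °C, 5% CO2. Continuous 4-day drug exposure, drug in DMSO (max 0.1%), 8 wells per concentration. MTT 0.5 mg mL-1 for 4 h; formazan in DMSO read at 550 nm. IC50 taken as 50% growth inhibition versus control; 5FU positive control; triplicate.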

[2] = system: HCT-116; experiment: Cytotoxicity against human HCT116 cells after 96 hrs by MTT assay; assay type: functional, cell-based; in short: as §1
[3] = system: DLD-1; experiment: Cytotoxicity against human DLD1 cells after 24 hrs by MTT assay; assay type: functional, cell-based
In short: (§2)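 DLD-1 cells seeded at 1 × 10^4 cells mL-1 and incubated overnight at 37 °C, 5% CO2. Drug was in DMSO (max 0.1% final) diluted in medium, 8 wells per concentration. After 1, 3 or 24 h the drug was removed, cells washed twice and grown in fresh medium to 4 days total. MTT at 0.5 mg mL-1 for 4 h; formazan dissolved in DMSO, absorbance read at 550 nm. IC50 determined relative to control survival; triplicate experiments.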

[4] = system: DLD-1; experiment: Cytotoxicity against human DLD1 cells after 3 hrs by MTT assay; assay type: functional, cell-based; in short: as §2
[5] = system: DLD-1; experiment: Cell cycle arrest in human DLD1 cells assessed as accumulation at G2/M phase at 10 umol after 72 hrs by flow cytometry; assay type: functional
In short: (§3)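 DLD-1 cells seeded at 5 × 10^4 cells mL-1 and grown 24 h at 37 °C, then exposed to drug for 72 h. Harvested by trypsinisation, fixed in 70% EtOH, suspended in PBS pH 7.3, RNase-treated and stained with propidium iodide for 30 min at 37 °C. DNA content measured by flow cytometry on 10 000 cells; percentage of cells in each cycle phase calculated.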

[6] = system: DLD-1; experiment: Cell cycle arrest in human DLD1 cells assessed as accumulation at G0/G1 phase at 5 umol after 72 hrs by flow cytometry; assay type: functional; in short: as §3
[7] = system: DLD-1; experiment: Cell cycle arrest in human DLD1 cells assessed as accumulation at G2/M phase at 2.5 umol after 72 hrs by flow cytometry; assay type: functional; in short: as §3
[8] = system: DLD-1; experiment: Cell cycle arrest in human DLD1 cells assessed as accumulation at S phase at 5 umol after 72 hrs by flow cytometry; assay type: functional; in short: as §3
[9] = system: DLD-1; experiment: Cell cycle arrest in human DLD1 cells assessed as accumulation at S phase at 10 umol after 72 hrs by flow cytometry; assay type: functional; in short: as §3
[10] = system: DLD-1; experiment: Cytotoxicity against human DLD1 cells at 8 umol after 96 hrs by MTT assay; assay type: functional, cell-based
In short: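 DLD-1 cells exposed continuously for 4 days to drug at 8 µmol in DMSO-containing medium (max 0.1% DMSO). Survival measured by MTT at 0.5 mg mL-1 for 4 h, formazan read at 550 nm, and expressed as percentage of mean control absorbance.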

[11] = system: DLD-1; experiment: Cell cycle arrest in human DLD1 cells assessed as accumulation at S phase at 2.5 umol after 72 hrs by flow cytometry; assay type: functional; in short: as §3
[12] = system: DLD-1; experiment: Cell cycle arrest in human DLD1 cells assessed as accumulation at G2/M phase at 5 umol after 72 hrs by flow cytometry; assay type: functional; in short: as §3
[13] = system: DLD-1; experiment: Cell cycle arrest in human DLD1 cells assessed as accumulation at G0/G1 phase at 10 umol after 72 hrs by flow cytometry; assay type: functional; in short: as §3
[14] = system: DLD-1; experiment: Cytotoxicity against human DLD1 cells after 1 hr by MTT assay; assay type: functional, cell-based; in short: as §2
[15] = system: DLD-1; experiment: Cell cycle arrest in human DLD1 cells assessed as accumulation at G0/G1 phase at 2.5 umol after 72 hrs by flow cytometry; assay type: functional; in short: as §3

SMILES	IC50 [1]	IC50 [2] [µmol]	also measured
COCc1cc(O)c(O)c(Br)c1	35.3	–	–
COCc1cc(Br)c(O)c(O)c1Br	7.27	3.48	–
CCCOCc1cc(O)c(O)c(Br)c1	26.3	–	–
O=Cc1cc(Br)c(O)c(O)c1Br	31	–	–
OCc1cc(O)c(O)c(Br)c1Br [LANOSOL]	–	20.4	–
O=Cc1cc(O)c(O)c(Br)c1Br	30.9	–	–
CCOCc1cc(Br)c(O)c(O)c1Br	7.15	1.54	–
COCc1cc(O)c(O)c(Br)c1Br	–	14.1	–
CCOCc1cc(O)c(O)c(Br)c1Br [ETHYL LANOSOL]	13.5	2.51	–
OCc1cc(O)c(O)c(Br)c1	51.5	–	–
OCc1cc(Br)c(O)c(O)c1Br	15	21.4	–
CCOCc1cc(O)c(O)c(Br)c1	35.1	–	–
O=Cc1cc(O)c(O)c(Br)c1	27.9	–	–
CCCOCc1cc(Br)c(O)c(O)c1Br	1.72	0.8	IC50 [3]: 2.71 µmol; IC50 [4]: 77.98 µmol; Activity [5]: 9.95%; Activity [6]: 19.65%; Activity [7]: 25.65%; Activity [8]: 60.56%; Activity [9]: 33.65%; Activity [10]: Active; Activity [11]: 42.21%; Activity [12]: 19.79%; Activity [13]: 56.4%; IC50 [14]: 79.76 µmol; Activity [15]: 32.14%
O=c1[nH]cc(F)c(=O)[nH]1 [FLUOROURACIL]	–	4.93	–
COc1cc(C=O)cc(Br)c1O	> 200	–	–
CCCOCc1cc(O)c(O)c(Br)c1Br	12.4	1.32	–
Oc1c(O)c(Br)c(Br)c(Br)c1Br [TETRABROMOCATECHOL]	6.43	8.75	–
